Test results: publication PMC11559620 (Science Advances, 2024)
Numbering of substitutions follows the chain as printed. In names and notes the source's numbering stands. Ends that are not written are not given here.

Key:
CML18 [1] = target: T1, CML18 (Arabidopsis thaliana, UniProt Q9M8U1); assay: Isothermal titration calorimetry, CBD peptide; assay type: binding
T1 sequence (Q9M8U1 1-165): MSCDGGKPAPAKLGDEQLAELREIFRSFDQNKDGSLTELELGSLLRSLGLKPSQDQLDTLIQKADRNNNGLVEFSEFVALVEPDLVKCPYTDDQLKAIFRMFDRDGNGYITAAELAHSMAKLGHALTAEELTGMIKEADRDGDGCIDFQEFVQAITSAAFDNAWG
Method in brief: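 ITC at 25°C: 200 μM CML18 was titrated into 20 μM CBD peptide in 2-μl injections at 150-s intervals, stirred at 750 rpm, in buffer C (pH 6.3) or D (pH 8.3), with 18 μM EGTA or 180 μM Ca2+. Heats from ligand-into-buffer controls were subtracted. Two titrations were run for each of two independent protein preparations.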

CML18 [2] = target: T1, CML18; assay: Far-UV circular dichroism of CML18:CML-BD complex; assay type: binding
Method in brief: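 Far-UV CD (320–202 nm, 20°C, 1.0-mm quartz cuvette) of decalcified CML18, the synthetic CBD peptide, and a 1:1 protein:peptide mixture, each at pH 6.3 and 8.3. The spectrum expected for non-interacting samples was calculated as the sum of the two individual spectra and compared with the mixture.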

CML18 [3] = assay: Yeast two-hybrid assay, interaction with CML18; assay type: cell-based, Arabidopsis; conditions: for interaction with CML18 (Y2H): C-terminal cytosolic fragments, selective YNB media
Method in brief: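 Strain AH109 was cotransformed with NHX C-terminal fragments in pGBKT7 (GAL4 BD) and CML17 or CML18 in pGADT7 (GAL4 AD), selected on YNB-Trp-Leu. Cultures were grown at 28°C to saturation (OD600 ~2), then 5-μl drops of 10-fold dilutions were spotted on YNB-Trp-Leu, -His-Trp-Leu and -Ade-Trp-Leu. Plates were incubated at 28°C for 3–4 days. p53/pSV40 served as positive control, empty vectors as negative.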

yeast vacuoles = assay: Vacuolar pH of yeast by BCECF-AM; assay type: cell-based, Saccharomyces cerevisiae; conditions: n = 8
CML18 [4] = assay: Bimolecular fluorescence complementation, interaction with CML18; assay type: cell-based, Arabidopsis; conditions: leaves of N. benthamiana
Method in brief: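 Agrobacterium GV3101 carrying BiFC constructs was co-infiltrated with a p19-transformed strain into 5- to 6-week-old N. benthamiana leaves. Full-length NHX1 or NHX2 and CML18 were each fused to complementary halves of eYFP. Empty pSPYCE(M) served as negative control. The lower epidermis was imaged by confocal microscopy (515-nm laser, 60× objective) under constant imaging settings, using a YFP filter.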

AXT3K strain = assay: Complementation assay, hygromycin B resistance of yeast AXT3K; assay type: cell-based, Saccharomyces cerevisiae; conditions: YPD + HygB (50 μg/ml), 30°C
[5] = Far-UV circular dichroism of CML18; assay type: physicochemical
Method in brief: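 CML18 was decalcified by dialysis against 20 mM EGTA, then re-dialysed into EGTA-free buffer C (20 mM MES pH 6.3, 80 mM KCl, 5 mM NaCl, 2 mM DTT) or buffer D (same, with 20 mM tris pH 8.3). Far-UV CD spectra (320–202 nm) were recorded at 0.2 mg/ml, 20°C, 1.0-mm quartz cuvette, with 180 μM Ca2+ or 18 μM EGTA.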

Tryptophan = assay type: physicochemical
Method in brief: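 Decalcified CML18 was dialysed into buffer C (20 mM MES pH 6.3) or D (20 mM tris pH 8.3), both with 80 mM KCl, 5 mM NaCl, 2 mM DTT. Samples of 10 μl at 25 μM were loaded into UV capillaries and heated from 35 to 95°C at […]. The initial Trp emission ratio (350/330 nm) was taken at the start. For Ca2+ titrations, 20 μM EGTA was kept constant.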

NHX1 = conditions: ref [15]; cited from earlier work
C terminus of NHX1 = assay: Yeast two-hybrid assay, dimerization with C terminus of NHX1; assay type: cell-based, Arabidopsis; conditions: fig. S2; cytosolic C-terminal domains

## DSIRGFLTRPTRTVHYYWRQFDDSFMRPVFGGR [CML-BD]
CML18 [1]; pH 6.3, presence of Ca2+
  complex formation with CML18: high-affinity complex is formed
CML18 [1]; pH 6.3, model fit, equal affinity
  CML-BD binding sites per CML18 monomer: two CML-BD binding sites with equal affinity per CML18 monomer
CML18 [2]; far-UV CD, 20°C, peptide alone
  helical content in solution: no helical content
CML18 [2]; far-UV CD, pH 6.3 versus 8.3
  binding of CML18 to CBD peptide, pH dependence: mostly favored at acidic pH
CML18 [2]; pH 6.3, 1:1 protein:peptide, far-UV CD, relative to CML18 alone
  α-helical content of the mixture with CML18: increased α-helical content
CML18 [2]; pH 8.3, absence of Ca2+
  interaction with CML18: no interaction is observed
CML18 [2]; pH 8.3, 1:1 protein:peptide, far-UV CD
  helicity of the mixture with CML18: only a small increase in helicity

## NHX1∆CBD: NHX1 with the CBD deleted (residues S486 to G516)
CML18 [3]
  interaction with CML18 (Y2H): tested negative
Yeast vacuoles
  vacuolar pH (pHvac): overly acidic
CML18 [4]
  interaction with CML18 (BiFC): lost the interaction with CML18

B1: NHX4: vacuolar exchanger; C-terminal residues T437 to C529 in Y2H (protein)
chain: TKPLVNYLLPQDASHNTGNRGKRTEPGSPKEDATLPLLSFDESASTNFNRAKDSISLLMEQPVYTIHRYWRKFDDTYMRPIFGGPRRENQPEC
modifications: left off: Gal4 DNA-binding domain (vector pGBKT7), end not stated, kept
CML18 [3]
  interaction with CML18 (Y2H): strongly

B2: W502A: NHX1 mutant in the CBD (protein, UniProt Q68KI4 1-538, looked up, variant W502A)
Sodium/hydrogen exchanger 1: MLDSLVSKLPSLSTSDHASVVALNLFVALLCACIVLGHLLEENRWMNESITALLIGLGTGVTILLISKGKSSHLLVFSEDLFFIYLLPPIIFNAGFQVKKKQFFRNFVTIMLFGAVGTIISCTIISLGVTQFFKKLDIGTFDLGDYLAIGAIFAATDSVCTLQVLNQDETPLLYSLVFGEGVVNDATSVVVFNAIQSFDLTHLNHEAAFHLLGNFLYLFLLSTLLGAATGLISAYVIKKLYFGRHSTDREVALMMLMAYLSYMLAELFDLSGILTVFFCGIVMSHYTWHNVTESSRITTKHTFATLSFLAETFIFLYVGMDALDIDKWRSVSDTPGTSIAVSSILMGLVMVGRAAFVFPLSFLSNLAKKNQSEKINFNMQVVIWWSGLMRGAVSMALAYNKFTRAGHTDVRGNAIMITSTITVCLFSTVVFGMLTKPLISYLLPHQNATTSMLSDDNTPKSIHIPLLDQDSFIEPSGNHNVPRPDSIRGFLTRPTRTVHYYARQFDDSFMRPVFGGRGFVPFVPGSPTERNPPDLSKA
CML18 [3]
  interaction with CML18 (Y2H): essential for the interaction
AXT3K strain
  HygB resistance / protein activity in AXT3K: inactive

B3: H479L: NHX1 mutant outside the CBD, control (protein, UniProt Q68KI4 1-538, looked up, variant H479L)
Sodium/hydrogen exchanger 1: B2 Sodium/hydrogen exchanger 1 with H479L, A502W
AXT3K strain
  HygB resistance / protein activity in AXT3K: supported grow
Yeast vacuoles
  vacuolar pH (pHvac): no substantial differences

B4: H479L-H499L (protein, UniProt Q68KI4 1-538, looked up, variant H479L H499L)
Sodium/hydrogen exchanger 1: B2 Sodium/hydrogen exchanger 1 with H479L, H499L, A502W
AXT3K strain
  HygB resistance / protein activity in AXT3K: supported grow
Yeast vacuoles
  vacuolar pH (pHvac): no substantial differences

B5: H285L (protein, UniProt Q68KI4 1-538, looked up, variant H285L)
Sodium/hydrogen exchanger 1: B2 Sodium/hydrogen exchanger 1 with H285L, A502W
AXT3K strain
  HygB resistance / protein activity in AXT3K: inactive

B6: H499L: NHX1 mutant within the CBD (protein, UniProt Q68KI4 1-538, looked up, variant H499L)
Sodium/hydrogen exchanger 1: B2 Sodium/hydrogen exchanger 1 with H499L, A502W
CML18 [3]
  interaction with CML18 (Y2H): not as strong as with the WT NHX1
CML18 [3]; YNB-His
  growth of cells coexpressing CML18 (Y2H): able to grow
CML18 [3]; YNB-His-Ade
  growth of cells coexpressing CML18 (Y2H): not in the more stringent media YNB-His-Ade
AXT3K strain
  HygB resistance / protein activity in AXT3K: supported grow
Yeast vacuoles
  vacuolar pH (pHvac): no substantial differences

B7: Y286A (protein, UniProt Q68KI4 1-538, looked up, variant Y286A)
Sodium/hydrogen exchanger 1: B2 Sodium/hydrogen exchanger 1 with Y286A, A502W
AXT3K strain
  HygB resistance / protein activity in AXT3K: inactive

B8: D506A: NHX1 mutant in the CBD (protein, UniProt Q68KI4 1-538, looked up, variant D506A)
Sodium/hydrogen exchanger 1: B2 Sodium/hydrogen exchanger 1 with A502W, D506A
CML18 [3]
  interaction with CML18 (Y2H): essential for the interaction
AXT3K strain
  HygB resistance / protein activity in AXT3K: inactive

B9: CML18: calmodulin-like protein of Arabidopsis, At3g03000 (protein)
chain: T1 sequence (Q9M8U1 1-165)
modifications: left off: cYFP (C-terminal half of YFP), C-terminal, kept
[5]; 180 μM Ca2+ or 18 μM EGTA, pH 6.3 and 8.3
  CD spectrum change upon addition of Ca2+ or EGTA: no noticeable changes in the spectrum
[5]; pH 6.3 compared to pH 8.3, 0.2 mg/ml, 20°C
  CD peak at 222 nm: clear increase of the peak at 222 nm at pH 6.3 compared to pH 8.3
Tryptophan; pH 6.3 versus pH 8.3, 350/330 nm, 25 μM CML18
  W164 fluorescence red shift: remarkable red shift
NHX1
  effect on K+/H+ and Na+/H+ exchange rates of NHX1: inhibition
  effect on K+/H+ transport by NHX1: inhibit

B10: CML18-D161N (protein, UniProt Q9M8U1 1-165, looked up, variant D161N)
Probable calcium-binding …: T1 sequence (Q9M8U1 1-165) with D161N
[5]; fig. S6
  far-UV CD spectrum compared with WT at pH 6.3: nearly identical to that of the WT protein at pH 6.3
Tryptophan; pH 6.3 and 8.3
  350-nm/330-nm emission ratio, pH dependence: remained constant regardless of pH

B11: NHX2: vacuolar exchanger; C-terminal residues G434 to P546 in Y2H (protein, UniProt Q56XP4 434-546, looked up, fragment)
chain: GMLTKPLIRYLMPHQKATTSTTSMLSDDSTPKSIHIPLLDGEQLDSFELPGSHQDVPRPNSLRGFLMRPTRTVHYYWRQFDDAFMRPVFGGRGFVPFVPGSPTERSSHDLSKP
CML18 [3]
  interaction with CML18 (Y2H): strongly
AXT3K strain
  HygB resistance / protein activity in AXT3K: suppressed the HygB sensitivity
CML18 [4]
  interaction with CML18 (BiFC): interacted with CML18
C terminus of NHX1
  homodimerization / heterodimerization (Y2H): positive results
